Data reported in PubChem BioAssay AID504383 (The Scripps Research Institute Molecular Screening Center, 2011).
The campaign covered roughly 2,500 compounds. About 1,200 (48%) were called active.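 The calls were made as follows: active = mean activation above the low control average plus 3 SD, as set in the primary screen (cut at about 12% in these data); inactive = the rest.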 The set was probably picked from earlier hits. This is one part of the list.

The compounds below were run against Troponin I, cardiac muscle (Homo sapiens) + Troponin T, cardiac muscle (Homo sapiens) + Troponin C, slow skeletal and cardiac muscles (Homo sapiens) (UniProt P19429+P45379+P63316) (assay: cardiac RTF calcium sensitivity activators, confirmation, biochemical, IANBD-TnC fluorescence, triplicate (AID 504383;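 also: 0% = DMSO at 0.472 mM calcium and 100% = DMSO at 2.9 mM calcium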)). Settings: IANBD-labeled cardiac RTF, Ca2+ sensitivity fluorescence; at 7.2 µM; stronger effect = higher value; scaled from EC20 to saturating calcium; tested at EC20 calcium, 0.472 mM.
Procedure, shortened: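 System: Labelled thin filament complex | Technique: Filament fluorescence intensity | Benchmarks: Low control EC20 calcium, high control EC100 calcium | Timing: 15 min at 25 °C | Compound dosing: One dose, 7.2 µM nominal | Probe or stimulus: Ca2+ 0.472 mM, EC20 level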
With CCCn1c(=O)c(C(=O)NNC(=O)c2ccccc2[N+](=O)[O-])c(O)c2ccccc21 the activation was 18.9% (active). For C=CCNC(=O)c1cccc2c1C(=O)c1ccc(N3CCCC3)cc1S2(=O)=O, the activation was 6.98% (inactive). Cc1ccc(S(=O)(=O)c2c(N)n(Cc3ccco3)c3nc4ccccc4nc23)cc1 was tested, and the activation was 8.53% (inactive). With COc1cccc(CNC(=O)CN(C)S(=O)(=O)c2ccc3c(c2)c(=O)n(C)c(=O)n3C)c1 the activation was 11.5% (inactive). In the case of Cc1ccc(NC(=O)COC(=O)/C=C/c2c(C)nn(-c3ccc(F)cc3)c2Cl)cc1F, the activation was 8% (inactive). In the case of CCN(CC)c1ccc(NC(=S)Nc2ccc(F)cc2)cc1, the activation was 5.29% (inactive). With Cc1c(N2C(=O)/C(=C\c3ccc(N(C)C)cc3)N(C)C2=S)c(=O)n(-c2ccccc2)n1C the activation was 6.77% (inactive). With COc1ccc(-n2nc3c(N4CCC(C(=O)N5CCC(C)CC5)CC4)nnc(C)c3c2C)cc1 the activation was 2.83% (inactive). CSCCC(NC(=O)c1ccccc1Cl)C(=O)N1CCC1 (centres undefined) was tested, and the activation was 3.34% (inactive). In the case of COc1cc(NC(=O)CSc2nc3ccccc3n2-c2ccccc2)c(C)cc1[N+](=O)[O-], the activation was 6.07% (inactive). With CC[n+]1c(/C=C/C=C/N(C(C)=O)c2ccccc2)sc2ccccc21 the activation was 135% (active). NC(=O)[C@@H]1CCCNc2c(I)cc([N+](=O)[O-])cc2C(=O)N[C@@H](CCC(=O)O)C(=O)N[C@@H](CO)C(=O)N1 was tested, and the activation was 6.37% (inactive). With CN1CCc2c(sc3nc(SCC(N)=O)n(-c4ccccc4)c(=O)c23)C1 the activation was 3.18% (inactive). With COc1cc(OC)cc(C(=O)NCC(=O)OC2CCOC2=O)c1 (centres undefined) the activation was 17.4% (active). For Cc1nnc(N/N=C/c2ccc(O)c([N+](=O)[O-])c2)[nH]c1=O, the activation was 35.2% (active). With COC1=C/C(=C/c2c(N)n3c(nc2=O)sc2cc(S(C)(=O)=O)ccc23)C=CC1=O the activation was 10.2% (inactive). With O=C(CN1C(=O)c2ccccc2C1=O)NCc1ccc(N2CCOCC2)cc1 the activation was 12.4% (active). N#Cc1ccccc1NC(=O)CNc1ccc(Cl)c(C(F)(F)F)c1 was tested, and the activation was 8.37% (inactive). For COc1cc(OC)cc(-c2c(-c3cccs3)c3cc(-c4ccc(SC)cc4)ccc3n2C)c1, the activation was 25.8% (active). With CCCOc1ccc(-c2nn(-c3ccccc3)cc2/C=C2\SC(N)=NC2=O)cc1 the activation was -0.61% (inactive). With CCCCN(C(=O)c1ccc2c(c1)OCCO2)c1c(N)n(CCCC)c(=O)[nH]c1=O the activation was 3.97% (inactive). For COCCNC(=O)[C@H]1C[C@@H]1[C@H](NP(=O)(c1ccccc1)c1ccccc1)c1ccccc1, the activation was 3770% (active). CCc1ccc2c(COC(=O)CNS(=O)(=O)c3ccc(NC(C)=O)cc3)cc(=O)oc2c1 was tested, and the activation was 34.8% (active). For CCCOc1ccc(C2C(C(=O)c3ccc(C)o3)=C(O)C(=O)N2CCCn2ccnc2)cc1 (centres undefined), the activation was 64.1% (active). In the case of COc1ccc(-n2c(C)cc(/C=C3\SC(=S)NC3=O)c2C)cc1, the activation was 8.15% (inactive). For COc1ccc2nc3ccccc3nc2c1NC(=O)c1ccc(Br)cc1, the activation was 139% (active). With COc1ccc(C(=O)/C=C/c2ccc(N(C)C)cc2)c(OC)c1 the activation was 7.89% (inactive). For COC(=O)C1=NN(C(=O)c2ccc(Br)cc2)C(O)(C(C)(C)C)C1 (centres undefined), the activation was 13.4% (active). In the case of COc1ccc(C(=O)Nc2ccccc2-c2ccccc2)cc1Cl, the activation was 11% (inactive). With CCOC(=O)CN1C(=O)S/C(=C/C=C/c2ccc(N(C)C)cc2)C1=O the activation was 3.71% (inactive). For CN(N=Nc1nc[nH]c1C(=O)NN)C1CCCCC1, the activation was 12.9% (active). For COc1ccc(/C=N/Nc2ncc(C(F)(F)F)cc2Cl)cc1OC, the activation was -2.64% (inactive). CC(=O)Nc1ccc(NC(=O)C(C)OC(=O)/C(C#N)=C/c2ccc(N(C)C)cc2)cc1 (centres undefined) was tested, and the activation was 17% (active). With O=C1CCc2cc(S(=O)(=O)NC3CCCCC3)ccc2N1 the activation was 12.4% (active). For Cn1c(=O)c(NCCO)c2c3c(cccc31)C(=O)c1ccccc1-2, the activation was 4.78% (inactive). For Cc1cc(N2CCN(c3nc(-c4ccc([N+](=O)[O-])cc4)cs3)CC2)c2ccccc2n1, the activation was 14.9% (active). With Cc1oc(-c2cc3c(cc2Cl)OCO3)nc1CN1CCCC(C(=O)N2CCOCC2)C1 (centres undefined) the activation was 447% (active). For CC1=NN(C(=O)c2ccccc2-n2cccc2)C(O)(C(F)(F)F)C1 (centres undefined), the activation was 15.7% (active). In the case of N#C/C(=C/c1ccc(N2CCOCC2)o1)C(=O)N1CCOCC1, the activation was 10.1% (inactive). In the case of COc1ccccc1C(=O)NN(C)C1=NS(=O)(=O)c2ccccc21, the activation was 7.92% (inactive). With C=CCN1C(=O)C(Cc2cccc(Cl)c2)S/C1=N/N=C/c1ccco1 (centres undefined) the activation was 6.48% (inactive). With CC1=CC(=C(C#N)C#N)C=C(C)N1Cc1ccc(Cl)cc1 the activation was 52.2% (active). With CC1CC1c1ccc(/C=C(\C#N)C(=O)Nc2ccc(Cl)cc2Cl)o1 (centres undefined) the activation was 19.9% (active). COc1ccc(NC(=O)CSc2ccc3c4c(cccc24)C(=O)c2ccccc2-3)cc1 was tested, and the activation was 19.2% (active). With Cc1cc(NC(=O)CN2C(=O)[C@@H]3[C@H](C2=O)[C@@H]2C[C@H]3C(Br)C2Br)no1 (some centres undefined) the activation was 40% (active). Cc1ccc2c(CN3CCCc4ccccc43)cc(=O)oc2c1C was tested, and the activation was -0.53% (inactive). With Cc1ccnc(N2C(=O)c3cccc4c([N+](=O)[O-])ccc(c34)C2=O)c1 the activation was 16.1% (active). O=C1C(=Cc2ccco2)CCCC1=Cc1ccco1 was tested, and the activation was 93.5% (active). In the case of CCOC(=O)N1CCC(NC(=O)c2cccs2)CC1, the activation was 6.98% (inactive). In the case of C=CCn1c(C)c(/C=C/c2cc[n+](C)cc2)c2ccccc21, the activation was 38.7% (active). With COc1ccc(Cl)cc1-c1nc(SCC(=O)NC(C)C)n[nH]1 the activation was 8.01% (inactive). With CCOc1ccc(N2C(=O)CC(SCc3nc4ccccc4[nH]3)C2=O)cc1 (centres undefined) the activation was 16.2% (active). For O=c1[nH]c2ccccc2nc1/C=C(\O)c1cccs1, the activation was 11.4% (inactive). COc1cccc(/C(O)=C/c2nc3ccc(C(=O)NCCc4ccc(Cl)cc4)cc3[nH]c2=O)c1 was tested, and the activation was 6.19% (inactive). COc1ccc2nc3ccccc3nc2c1NC(=O)c1ccc(Cl)cc1Cl was tested, and the activation was 6.58% (inactive). With O=C(O)c1cccc2c1C(=O)c1ccc(N3CCCC3)cc1S2(=O)=O the activation was 6.28% (inactive). COc1ccc(CC(=O)NCc2csc(-c3cccs3)n2)cc1OC was tested, and the activation was 5.67% (inactive). For CCOC(=O)c1ccc[n+](CC(=O)Nc2cc(C(F)(F)F)ccc2Cl)c1, the activation was 13% (active). For CN(C)c1ccc(C2C=C(c3ccc(Cl)cc3OC(F)F)Nc3ncnn32)cc1 (centres undefined), the activation was 80% (active). CCOC(=O)C1=C(C)N(CCCCCC(=O)O)C(=O)NC1c1ccccc1Cl (centres undefined) was tested, and the activation was 6.32% (inactive). In the case of COc1cc2c(cc1OC)CN(Cc1cc(=O)oc3cc(C)c(C)cc13)CC2, the activation was -0.4% (inactive). For O=C(c1ccccc1C(=O)N1CCN(c2ccccc2)CC1)N1CCN(c2ccccc2)CC1, the activation was 0.49% (inactive). With COc1ccc(NC(C)=O)cc1NC(=O)C1CCCN1C(=O)c1cccs1 (centres undefined) the activation was 6.06% (inactive). In the case of C=CCNc1nnc(SCC(=O)N2CCCCC2)c2ccccc12, the activation was 15.7% (active). For COc1cccc2cc(-c3nc(-c4cccs4)cs3)c(=O)oc12, the activation was 3.53% (inactive). Cc1cc(N/C=C\c2nnnn2-c2ccc(F)cc2)no1 was tested, and the activation was 979% (active). For O=C(Nc1ccc(S(=O)(=O)Nc2ncccn2)cc1)C1CC(=O)N(c2ccccc2)C1 (centres undefined), the activation was 0.68% (inactive). For Cc1ccc(C(=O)Nc2ccc3c(c2)ncn3C)cc1, the activation was 27.7% (active). For Cc1c(C(=O)NCc2ccco2)cccc1[N+](=O)[O-], the activation was 11.7% (active). For CCN(CC)c1ccc(/C=C/c2cc(-c3ccccc3)c3ccccc3n2)cc1, the activation was 19.4% (active). Cc1[nH]nc2c1C(c1cc(Br)cs1)C(C#N)=C(N)O2 (centres undefined) was tested, and the activation was 1.18% (inactive). In the case of CN(C)CCCN1C(=O)c2cccc3c([N+](=O)[O-])ccc(c23)C1=O, the activation was 38.5% (active). For COc1ccc(C(=O)Cn2cnc3ccccc3c2=O)cc1OC, the activation was 6.44% (inactive). For COC(=O)CCCCCN1C(=O)/C(=C\c2ccncc2)SC1=S, the activation was 4.31% (inactive). For COc1ccc(Cn2nnc3ccccc32)cc1, the activation was 8.45% (inactive). With CCNc1ccc2noc3c2c1C(=O)c1ccccc1-3 the activation was 15.8% (active). With CCOC(=O)/C(=N\Nc1ccc(C(C)=O)cc1)c1csc(Nc2ccccc2)n1 the activation was 11.1% (inactive). CCOC(=O)/C(C#N)=C\c1ccc(N2CCN(C/C=C/c3ccccc3)CC2)cc1 was tested, and the activation was 4.67% (inactive). With COc1cc(C(=O)NCc2nnc(SCC(=O)Nc3ccc4c(c3)OCO4)o2)cc(OC)c1OC the activation was 165% (active). With O=C(NCc1ccccc1Cl)c1ccc2nc[nH]c2c1 the activation was 6.6% (inactive). In the case of O=C(CN1C(=O)c2ccccc2C1=O)N1CCN=C1c1ccccc1, the activation was 70.2% (active). In the case of C/C=C/c1ccc(OCCCNCC(C)O)c(OC)c1 (centres undefined), the activation was 663% (active). For COc1ccc(NC(=O)C2CC2)cc1OC1CCCC1, the activation was -0.05% (inactive). With COc1ccccc1/C=[N+](\[O-])C1SC(=S)N(C)C1(C)C (centres undefined) the activation was 8.76% (inactive). O=C(COC(=O)Cn1cnc2ccccc21)Nc1cccc2c1C(=O)c1ccccc1C2=O was tested, and the activation was 25.4% (active). CC1(C)CC(=O)C=C(Nc2ccccc2N)C1 was tested, and the activation was 31.4% (active). With O=C(NCC(=O)N1CCN(c2ncccn2)CC1)c1ccccc1OC(F)F the activation was 0.94% (inactive). In the case of CCOC(=O)/C(=C/C=C1\Sc2ccccc2N1CC)C(C)=O, the activation was 190% (active). CSC1=NSC2=NC(=O)/C(=C/c3coc4ccccc4c3=O)C(=N)N12 was tested, and the activation was 3.64% (inactive).
